Source: article PMC2745708 (Free radical biology & medicine, 2009)

Tests used:
NOS3 = NOS3 (Bos taurus, UniProt P29473); test: 14-C-L-arginine to 14-C-L-citrulline conversion by purified recombinant NOS3; assay type: biochemical, bovine; settings: purified recombinant enzyme
Method in brief: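 Purchased recombinant bovine NOS3, with NOS co-factors and 14C-L-arginine, with or without graded test compound, in near-dark conditions. 14C-L-citrulline formed was separated from 14C-L-arginine on a Dowex 50W-X8 cation-exchange column and counted by scintillation. Activity is given as percent inhibition.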

NOS2 = NOS2 (Homo sapiens, UniProt P35228); test: 14-C-L-arginine to 14-C-L-citrulline conversion by purified recombinant NOS2; assay type: biochemical
NOS1 = NOS1 (Rattus norvegicus, UniProt P29476); test: 14-C-L-arginine to 14-C-L-citrulline conversion by purified recombinant NOS1; assay type: biochemical
Method in brief: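 Purified recombinant rat NOS1 or human NOS2 holoprotein at 5 nM. Incubated 60 min at 37°C with 2.9 μM 14C-L-arginine and 10 μM unlabeled L-arginine in 50 mM HEPES pH 7.5, with 10 μM FAD, 1 mM DTT, 100 μM tetrahydrobiopterin, 200 μM NADPH, and graded test compound, in near-dark. Stopped with HEPES pH 5.5/citrulline/EDTA. 14C-citrulline separated on Dowex 50W-X8, scintillation-counted; percent inhibition calculated.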

NOS2 oxygenase domain = NOS2 oxygenase domain (Homo sapiens, UniProt P35228); test: CO binding to reduced NOS2 oxygenase domain heme; settings: NOS2 oxygenase domain reduced with dithionite
Method in brief: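 Purified recombinant NOS2 oxygenase domain (about 3 μM final) reduced with dithionite and exposed to CO, with or without test compound. UV/visible spectra recorded, monitoring the ferrous-heme–CO peak at 445 nm.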

[1] = system: Raw 264.7 mouse macrophage cell line; test: NO production by interferon-gamma-activated macrophages; assay type: cell-based; settings: 0.5, 2.0 or 8.0 μM for 24 hours with 500 units/ml murine interferon gamma
Method in brief: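 Raw 264.7 cells kept by serial passage in RPMI-1640 with 10% FBS. Activated 24 h with 500 units/ml murine interferon-gamma, with 0, 0.5, 2.0 or 8.0 μM test compound present throughout. Loaded with 10 μM DAF-FM for 30 min, washed, and fluorescence read at 495/515 nm. NO production given as percent of control; SEM from 6 separate experiments.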

[2] = purified recombinant enzyme, 60 min, 37°C
[3] = agent exposed to light for 60 minutes (with light)
[4] = agent not exposed to light (no light)

NOS2 oxygenase domain, sequence (P35228 1-504 limits assumed): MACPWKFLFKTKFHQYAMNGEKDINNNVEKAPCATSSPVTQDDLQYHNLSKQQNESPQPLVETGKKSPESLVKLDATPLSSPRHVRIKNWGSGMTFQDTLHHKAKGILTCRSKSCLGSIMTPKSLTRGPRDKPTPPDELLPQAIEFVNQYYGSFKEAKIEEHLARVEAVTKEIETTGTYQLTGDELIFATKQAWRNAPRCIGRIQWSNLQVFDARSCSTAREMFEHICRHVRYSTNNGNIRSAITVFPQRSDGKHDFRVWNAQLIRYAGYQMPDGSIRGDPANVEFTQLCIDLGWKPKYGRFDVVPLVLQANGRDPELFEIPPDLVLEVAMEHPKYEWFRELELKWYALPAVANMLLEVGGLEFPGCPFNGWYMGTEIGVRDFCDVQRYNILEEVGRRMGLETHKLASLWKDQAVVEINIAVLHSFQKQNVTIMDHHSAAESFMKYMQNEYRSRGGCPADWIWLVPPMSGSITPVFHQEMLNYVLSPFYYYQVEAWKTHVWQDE

**Q.** Which “Estimated ED50 NOS3” value (NOS3) does the source give for `C/C1=C2/[N-][C@H]([C@H](CC(N)=O)[C@@]2(C)CCC(=O)NC[C@@H](C)OP(=O)([O-])O[C@H]2[C@@H](O)[C@@H](n3cnc4cc(C)c(C)cc43)O[C@@H]2CO)[C@]2(C)N=C(/C(C)=C3N=C(/C=C4N=C1[C@@H](CCC(N)=O)C\4(C)C)[C@@H](CCC(N)=O)[C@]\3(C)CC(N)=O)[C@@H](CCC(N)=O)[C@]2(C)CC(N)=O.[Co+3].[OH-]` [Hydroxocobalamin] here?
**A.** 9.1 µM

**Q.** And the “Estimated ED50 NOS2” value (NOS2; [2])?
**A.** 21.1 µM

**Q.** And the “Estimated ED50 NOS1” value (NOS1; [2])?
**A.** 5.7 µM

**Q.** `C/C1=C2N=C(/C=C3N=C(/C(C)=C4\[N-]C(C(CC(N)=O)C4(C)CCC(=O)NCC(C)OP(=O)([O-])OC4C(CO)OC(n5cnc6cc(C)c(C)cc65)C4O)C4(C)N=C1C(CCC(N)=O)C4(C)CC(N)=O)C(CCC(N)=O)C\3(C)C)C(CCC(N)=O)C/2(C)CC(N)=O.NC(CCC(=O)NC(C[S-])C(=O)NCC(=O)O)C(=O)O.[Co+3]` (stereo not drawn) [Glutathionylcobalamin] was tested. Which “Estimated ED50 NOS3” value (NOS3) did it give?
**A.** 41.0 µM

**Q.** What about the “Estimated ED50 NOS2” value (NOS2; [2]) of the same compound?
**A.** 29.0 µM

**Q.** And the “Estimated ED50 NOS1” value (NOS1; [2])?
**A.** 9.6 µM

**Q.** What does the source list for `C/C1=C2/[N-]C([C@H](CC(N)=O)[C@@]2(C)CCC(=O)NCC(C)O)[C@]2(C)N=C(/C(C)=C3N=C(/C=C4N=C1[C@@H](CCC(N)=O)C\4(C)C)[C@@H](CCC(N)=O)[C@]\3(C)CC(N)=O)[C@@H](CCC(N)=O)[C@]2(C)CC(N)=O.[C-]#N.[C-]#N.[Co]` (stereo partly drawn) [Dicyanocobinamide]?
**A.** Estimated ED50 NOS3 (NOS3): 0.33 µM; Estimated ED50 NOS2 (NOS2; [2]): 2.29 µM; Effect on CO-induced spectral changes (ferrous-CO adduct formation) (NOS2 oxygenase domain): markedly diminished; NO production by cells [1]: dose-dependent inhibition; Estimated ED50 NOS1 (NOS1; [2]): 0.23 µM

**Q.** For `C/C1=C2/[N-][C@H]([C@H](CC(N)=O)[C@@]2(C)CCC(=O)NC[C@@H](C)OP(=O)([O-])O[C@H]2[C@@H](O)[C@@H](n3cnc4cc(C)c(C)cc43)O[C@@H]2CO)[C@]2(C)N=C(/C(C)=C3N=C(/C=C4N=C1[C@@H](CCC(N)=O)C\4(C)C)[C@@H](CCC(N)=O)[C@]\3(C)CC(N)=O)[C@@H](CCC(N)=O)[C@]2(C)CC(N)=O.[CH2-][C@H]1O[C@@H](n2cnc3c(N)ncnc32)[C@H](O)[C@@H]1O.[Co]` [Adenosylcobalamin], which “Estimated ED50 NOS2” value (NOS2; [3]) is on record?
**A.** 60.0 µM

**Q.** And the “Estimated ED50 NOS2” value (NOS2; [4])?
**A.** 2148.0 µM

**Q.** And the “Estimated ED50 NOS1” value (NOS1; [3])?
**A.** 6.4 µM

**Q.** What about the “Estimated ED50 NOS1” value (NOS1; [4]) of the same compound?
**A.** 498.0 µM

**Q.** Which results are given for `C/C1=C2/[N-][C@H]([C@H](CC(N)=O)[C@@]2(C)CCC(=O)NC[C@H](C)OP(=O)([O-])O[C@H]2[C@@H](O)[C@@H](n3cnc4cc(C)c(C)cc43)O[C@@H]2CO)[C@]2(C)N=C(/C(C)=C3N=C(/C=C4N=C1[C@@H](CCC(N)=O)C\4(C)C)[C@@H](CCC(N)=O)[C@]\3(C)CC(N)=O)[C@@H](CCC(N)=O)[C@]2(C)CC(N)=O.[CH3-].[Co+3]` [Methylcobalamin]?
**A.** Estimated ED50 NOS2 (NOS2; [3]): 63.0 µM; Estimated ED50 NOS2 (NOS2; [4]): 231.0 µM; Estimated ED50 NOS1 (NOS1; [3]): 5.9 µM; Estimated ED50 NOS1 (NOS1; [4]): 576.0 µM

**Q.** Which “Estimated ED50 NOS2” value (NOS2; [2]) does the source give for `CC1(C)N([O])C(c2ccc(C(=O)[O-])cc2)=[N+]([O-])C1(C)C.[K+]` [Carboxy-PTIO, 2-(4-Carboxyphenyl)-4,4,5,5-tetramethylimidazoline-1-oxyl-3-oxide (potassium salt)] here?
**A.** 1359.0 µM

**Q.** What about the “Estimated ED50 NOS1” value (NOS1; [2]) of the same compound?
**A.** 1360.0 µM

**Q.** `C/C1=C2/[N-][C@H]([C@H](CC(N)=O)[C@@]2(C)CCC(=O)NC[C@@H](C)O)[C@]2(C)N=C(/C(C)=C3N=C(/C=C4N=C1[C@@H](CCC(N)=O)C\4(C)C)[C@@H](CCC(N)=O)[C@]\3(C)CC(N)=O)[C@@H](CCC(N)=O)[C@]2(C)CC(N)=O.[Co+3]` [Cobinamide] was tested. Which “Estimated ED50 NOS3” value (NOS3) did it give?
**A.** 43.0 µM

**Q.** What about the “Estimated ED50 NOS2” value (NOS2; [2]) of the same compound?
**A.** 50.0 µM

**Q.** What about the “Estimated ED50 NOS1” value (NOS1; [2]) of the same compound?
**A.** 15.0 µM

**Q.** Cyanocobalamin was tested. Which “Estimated ED50 NOS3” value (NOS3) did it give?
**A.** 519.0 µM

**Q.** What about the “Estimated ED50 NOS2” value (NOS2; [2]) of the same compound?
**A.** 1620.0 µM

**Q.** And the “Estimated ED50 NOS1” value (NOS1; [2])?
**A.** 72.0 µM
